Measurements: ChEMBL document CHEMBL3576840, “Helical Antimicrobial Sulfono-γ-AApeptides” (J Med Chem, 2015)
≈ marks a conversion by molar mass, not a printed value. Residues, ends and D or L forms follow the SMILES beside them.

Legend:
Staphylococcus aureus = assay: Antimicrobial activity against methicillin-resistant Staphylococcus aureus ATCC 33592 after 16 hrs; type: functional; settings: ATCC 33592, 16 h
Enterococcus faecalis = assay: Antimicrobial activity against Enterococcus faecalis ATCC 700802 after 16 hrs; type: functional; settings: ATCC 700802, 16 h
Procedure, shortened: (§1)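 Broth microdilution: overnight cultures were reinoculated at 1:100, grown to mid-log phase, and diluted to 1 × 10^6 CFU/mL. Cells were mixed 1:1 with serial dilutions […] and incubated 16 h at 37 °C, then read at 600 nm. MIC is the lowest concentration with no growth. Repeated multiple times, in duplicate.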

Escherichia = assay: Antimicrobial activity against Escherichia ATCC 25922 after 16 hrs; type: functional; settings: ATCC 25922, 16 h; procedure, shortened: as §1
Pseudomonas aeruginosa = assay: Antimicrobial activity against Pseudomonas aeruginosa ATCC 27853 after 16 hrs; type: functional; settings: ATCC 27853, 16 h; procedure, shortened: as §1
[1] = system: Staphylococcus epidermidis; assay: Antimicrobial activity against methicillin-resistant Staphylococcus epidermidis RP62A after 16 hrs; type: functional
[2] = Induction of hemolysis in human RBCs incubated for 1 hr; type: cell-based, Erythrocyte; settings: red blood cells
Procedure, shortened: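 Fresh K2EDTA human RBCs were washed in PBS until the supernatant was clear and diluted to a 5% v/v suspension. This was mixed with equal volumes of compound dilutions for 1 h at 37 °C, centrifuged, and supernatant absorbance read at 360 nm. Hemolysis was normalized between PBS (0%) and 2% Triton X-100 (100%) controls. At least three repeats, in duplicate.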

Compound	MIC (Staphylococcus aureus)	MIC (Enterococcus faecalis)	MIC (Escherichia)	MIC (Pseudomonas aeruginosa)	MIC [1]	HC50 at 1 h [2]
CC[C@H](C)[C@H](NC(=O)CN)C(=O)NCC(=O)N[C@@H](CCCCN)C(=O)N[C@@H](Cc1ccccc1)C(=O)N[C@@H](CC(C)C)C(=O)N[C@@H](CCCCN)C(=O)N[C@@H](CCCCN)C(=O)N[C@@H](C)C(=O)N[C@@H](CCCCN)C(=O)N[C@@H](CCCCN)C(=O)N[C@@H](Cc1ccccc1)C(=O)NCC(=O)N[C@@H](CCCCN)C(=O)N[C@@H](C)C(=O)N[C@@H](Cc1ccccc1)C(=O)N[C@H](C(=O)N[C@@H](CCCCN)C(=O)N[C@H](C(=O)N[C@@H](CC(C)C)C(=O)N[C@@H](CCCCN)C(=O)N[C@@H](CCCCN)C(N)=O)[C@@H](C)CC)C(C)C [PEXIGANAN] (H-GIGKFLKKAKKFGKAFVKILKK-NH2)	16 µg/mL (≈ 6.46 µM)	32 µg/mL (≈ 12.9 µM)	8 µg/mL (≈ 3.23 µM)	16 µg/mL (≈ 6.46 µM)	8 µg/mL (≈ 3.23 µM)	
NCCCC[C@H](N)CN(CC(=O)N[C@@H](Cc1ccccc1)CN(CC(=O)N[C@@H](CCCCN)CN(CC(=O)N[C@@H](Cc1ccccc1)CN(CC(=O)N[C@@H](CCCCN)CN(CC(=O)N[C@@H](Cc1ccccc1)CN(CC(=O)N[C@@H](CCCCN)CN(CC(=O)N[C@@H](Cc1ccccc1)CN(CC(N)=O)S(=O)(=O)Cc1ccccc1)S(=O)(=O)CCN)S(=O)(=O)Cc1ccccc1)S(=O)(=O)Cc1ccccc1)S(=O)(=O)Cc1ccccc1)S(=O)(=O)CCN)S(=O)(=O)Cc1ccccc1)S(=O)(=O)Cc1ccccc1	3 µg/mL (≈ 1.15 µM)	10 µg/mL (≈ 3.84 µM)	3 µg/mL (≈ 1.15 µM)	15 µg/mL (≈ 5.76 µM)	2 µg/mL (≈ 0.769 µM)	120 µg/mL
NCCCC[C@H](N)CN(CC(=O)N[C@@H](Cc1ccccc1)CN(CC(=O)N[C@@H](Cc1ccccc1)CN(CC(=O)N[C@@H](Cc1ccccc1)CN(CC(=O)N[C@@H](CCCCN)CN(CC(N)=O)S(=O)(=O)CCN)S(=O)(=O)Cc1ccccc1)S(=O)(=O)CCN)S(=O)(=O)Cc1ccccc1)S(=O)(=O)CCN	> 50 µg/mL	> 50 µg/mL	25 µg/mL (≈ 16 µM)	> 50 µg/mL	20 µg/mL (≈ 12.8 µM)	> 250 µg/mL
CC(C)C[C@H](N)CN(CC(=O)N[C@@H](CC(C)C)CN(CC(=O)N[C@@H](CC(C)C)CN(CC(=O)N[C@@H](CCCCN)CN(CC(=O)N[C@@H](CC(C)C)CN(CC(=O)N[C@@H](CC(C)C)CN(CC(=O)N[C@@H](CC(C)C)CN(CC(=O)N[C@@H](CCCCN)CN(CC(N)=O)S(=O)(=O)CCN)S(=O)(=O)CC(C)C)S(=O)(=O)CCN)S(=O)(=O)CC(C)C)S(=O)(=O)CCN)S(=O)(=O)CC(C)C)S(=O)(=O)CCN)S(=O)(=O)CC(C)C	> 50 µg/mL	> 50 µg/mL	12 µg/mL (≈ 5.44 µM)	50 µg/mL (≈ 22.7 µM)	12 µg/mL (≈ 5.44 µM)	> 250 µg/mL
CC(=O)N[C@@H](CCCCN)CN(CC(=O)N[C@@H](CCCCN)CN(CC(=O)N[C@@H](CCCCN)CN(CC(=O)N[C@@H](CCCCN)CN(CC(=O)N[C@@H](CCCCN)CN(CC(=O)N[C@@H](CCCCN)CN(CC(=O)N[C@@H](CCCCN)CN(CC(=O)N[C@@H](CCCCN)CN(CC(N)=O)S(=O)(=O)Cc1ccccc1)S(=O)(=O)Cc1ccccc1)S(=O)(=O)Cc1ccccc1)S(=O)(=O)Cc1ccccc1)S(=O)(=O)Cc1ccccc1)S(=O)(=O)Cc1ccccc1)S(=O)(=O)Cc1ccccc1)S(=O)(=O)Cc1ccccc1	> 50 µg/mL	> 50 µg/mL	> 50 µg/mL	> 50 µg/mL	> 50 µg/mL	
CC(=O)N[C@@H](CC(C)C)CN(CC(=O)N[C@@H](CC(C)C)CN(CC(=O)N[C@@H](CC(C)C)CN(CC(=O)N[C@@H](CCCCN)CN(CC(=O)N[C@@H](CC(C)C)CN(CC(=O)N[C@@H](CC(C)C)CN(CC(=O)N[C@@H](CC(C)C)CN(CC(=O)N[C@@H](CCCCN)CN(CC(N)=O)S(=O)(=O)CCN)S(=O)(=O)CC(C)C)S(=O)(=O)CCN)S(=O)(=O)CC(C)C)S(=O)(=O)CCN)S(=O)(=O)CC(C)C)S(=O)(=O)CCN)S(=O)(=O)CC(C)C	> 50 µg/mL	> 50 µg/mL	25 µg/mL (≈ 11.1 µM)	50 µg/mL (≈ 22.2 µM)	12 µg/mL (≈ 5.34 µM)	> 250 µg/mL
NCCCC[C@@H](CN(CC(N)=O)S(=O)(=O)CCN)NC(=O)CN(C[C@H](Cc1ccccc1)NC(=O)CN(C[C@H](Cc1ccccc1)NC(=O)CN(C[C@H](Cc1ccccc1)NC(=O)CN(C[C@H](CCCCN)NC(=O)CN(C[C@H](Cc1ccccc1)NC(=O)CN(C[C@@H](N)Cc1ccccc1)S(=O)(=O)CCN)S(=O)(=O)Cc1ccccc1)S(=O)(=O)CCN)S(=O)(=O)Cc1ccccc1)S(=O)(=O)CCN)S(=O)(=O)Cc1ccccc1	3 µg/mL (≈ 1.36 µM)	> 50 µg/mL	12 µg/mL (≈ 5.45 µM)	12 µg/mL (≈ 5.45 µM)	3 µg/mL (≈ 1.36 µM)	> 250 µg/mL
NCCCC[C@@H](CN(CC(N)=O)S(=O)(=O)CCN)NC(=O)CN(C[C@@H](N)Cc1ccccc1)S(=O)(=O)Cc1ccccc1	> 50 µg/mL	> 50 µg/mL	> 50 µg/mL	> 50 µg/mL	> 50 µg/mL	
CC(=O)N[C@@H](CC(C)C)CN(CC(=O)N[C@@H](CC(C)C)CN(CC(=O)N[C@@H](CC(C)C)CN(CC(=O)N[C@@H](CC(C)C)CN(CC(=O)N[C@@H](CC(C)C)CN(CC(=O)N[C@@H](CC(C)C)CN(CC(=O)N[C@@H](CC(C)C)CN(CC(=O)N[C@@H](CC(C)C)CN(CC(N)=O)S(=O)(=O)CCN)S(=O)(=O)CCN)S(=O)(=O)CCN)S(=O)(=O)CCN)S(=O)(=O)CCN)S(=O)(=O)CCN)S(=O)(=O)CCN)S(=O)(=O)CCN	> 50 µg/mL	> 50 µg/mL	> 50 µg/mL	> 50 µg/mL	> 50 µg/mL	
NCCCC[C@@H](CN(CC(N)=O)S(=O)(=O)CCN)NC(=O)CN(C[C@H](Cc1ccccc1)NC(=O)CN(C[C@H](Cc1ccccc1)NC(=O)CN(C[C@H](Cc1ccccc1)NC(=O)CN(C[C@H](CCCCN)NC(=O)CN(C[C@@H](N)Cc1ccccc1)S(=O)(=O)Cc1ccccc1)S(=O)(=O)CCN)S(=O)(=O)Cc1ccccc1)S(=O)(=O)CCN)S(=O)(=O)Cc1ccccc1	6 µg/mL (≈ 3.15 µM)	> 50 µg/mL	12 µg/mL (≈ 6.3 µM)	25 µg/mL (≈ 13.1 µM)	3 µg/mL (≈ 1.58 µM)	> 250 µg/mL
CC(=O)N[C@@H](Cc1ccccc1)CN(CC(=O)N[C@@H](Cc1ccccc1)CN(CC(=O)N[C@@H](Cc1ccccc1)CN(CC(=O)N[C@@H](Cc1ccccc1)CN(CC(=O)N[C@@H](Cc1ccccc1)CN(CC(=O)N[C@@H](Cc1ccccc1)CN(CC(=O)N[C@@H](Cc1ccccc1)CN(CC(=O)N[C@@H](Cc1ccccc1)CN(CC(N)=O)S(=O)(=O)CCN)S(=O)(=O)CCN)S(=O)(=O)CCN)S(=O)(=O)CCN)S(=O)(=O)CCN)S(=O)(=O)CCN)S(=O)(=O)CCN)S(=O)(=O)CCN	25 µg/mL (≈ 10.3 µM)	50 µg/mL (≈ 20.5 µM)	> 50 µg/mL	> 50 µg/mL	6 µg/mL (≈ 2.46 µM)	> 250 µg/mL
NCCCC[C@@H](CN(CC(N)=O)S(=O)(=O)CCN)NC(=O)CN(C[C@H](Cc1ccccc1)NC(=O)CN(C[C@H](Cc1ccccc1)NC(=O)CN(C[C@@H](N)Cc1ccccc1)S(=O)(=O)Cc1ccccc1)S(=O)(=O)CCN)S(=O)(=O)Cc1ccccc1	> 50 µg/mL	> 50 µg/mL	25 µg/mL (≈ 19.5 µM)	> 50 µg/mL	20 µg/mL (≈ 15.6 µM)	> 250 µg/mL
CC(=O)N[C@@H](CCCCN)CN(CC(=O)N[C@@H](Cc1ccccc1)CN(CC(=O)N[C@@H](CCCCN)CN(CC(=O)N[C@@H](Cc1ccccc1)CN(CC(=O)N[C@@H](CCCCN)CN(CC(=O)N[C@@H](Cc1ccccc1)CN(CC(=O)N[C@@H](CCCCN)CN(CC(=O)N[C@@H](Cc1ccccc1)CN(CC(N)=O)S(=O)(=O)Cc1ccccc1)S(=O)(=O)CCN)S(=O)(=O)Cc1ccccc1)S(=O)(=O)Cc1ccccc1)S(=O)(=O)Cc1ccccc1)S(=O)(=O)CCN)S(=O)(=O)Cc1ccccc1)S(=O)(=O)Cc1ccccc1	5 µg/mL (≈ 1.89 µM)	10 µg/mL (≈ 3.78 µM)	3 µg/mL (≈ 1.13 µM)	20 µg/mL (≈ 7.56 µM)	2 µg/mL (≈ 0.756 µM)	80 µg/mL
